Test results as given in ChEMBL document CHEMBL2086292, “Chalcogenopyrylium compounds as modulators of the ATP-binding cassette transporters P-glycoprotein (P-gp/ABCB1) and multidrug resistance protein 1 (MRP1/ABCC1)” (J Med Chem, 2012).
“And” between values parts separate entries of the source, which are not always exact repeats. Equal values may be shown once.

Columns and labels:
[1] = target: T1, MRP1 (Multidrug resistance-associated protein 1) (Homo sapiens, UniProt P33527); assay: Inhibition of human MRP1 mediated uptake of [3H]E2-17betaG in HEK cell membrane vesicles at 30 uM by liquid scintillation counting relative to control; format: cell membranes, HEK293; conditions: HEK cell membrane vesicles with human MRP1, probe [3H]E2-17betaG
T1 sequence (P33527 whole entry): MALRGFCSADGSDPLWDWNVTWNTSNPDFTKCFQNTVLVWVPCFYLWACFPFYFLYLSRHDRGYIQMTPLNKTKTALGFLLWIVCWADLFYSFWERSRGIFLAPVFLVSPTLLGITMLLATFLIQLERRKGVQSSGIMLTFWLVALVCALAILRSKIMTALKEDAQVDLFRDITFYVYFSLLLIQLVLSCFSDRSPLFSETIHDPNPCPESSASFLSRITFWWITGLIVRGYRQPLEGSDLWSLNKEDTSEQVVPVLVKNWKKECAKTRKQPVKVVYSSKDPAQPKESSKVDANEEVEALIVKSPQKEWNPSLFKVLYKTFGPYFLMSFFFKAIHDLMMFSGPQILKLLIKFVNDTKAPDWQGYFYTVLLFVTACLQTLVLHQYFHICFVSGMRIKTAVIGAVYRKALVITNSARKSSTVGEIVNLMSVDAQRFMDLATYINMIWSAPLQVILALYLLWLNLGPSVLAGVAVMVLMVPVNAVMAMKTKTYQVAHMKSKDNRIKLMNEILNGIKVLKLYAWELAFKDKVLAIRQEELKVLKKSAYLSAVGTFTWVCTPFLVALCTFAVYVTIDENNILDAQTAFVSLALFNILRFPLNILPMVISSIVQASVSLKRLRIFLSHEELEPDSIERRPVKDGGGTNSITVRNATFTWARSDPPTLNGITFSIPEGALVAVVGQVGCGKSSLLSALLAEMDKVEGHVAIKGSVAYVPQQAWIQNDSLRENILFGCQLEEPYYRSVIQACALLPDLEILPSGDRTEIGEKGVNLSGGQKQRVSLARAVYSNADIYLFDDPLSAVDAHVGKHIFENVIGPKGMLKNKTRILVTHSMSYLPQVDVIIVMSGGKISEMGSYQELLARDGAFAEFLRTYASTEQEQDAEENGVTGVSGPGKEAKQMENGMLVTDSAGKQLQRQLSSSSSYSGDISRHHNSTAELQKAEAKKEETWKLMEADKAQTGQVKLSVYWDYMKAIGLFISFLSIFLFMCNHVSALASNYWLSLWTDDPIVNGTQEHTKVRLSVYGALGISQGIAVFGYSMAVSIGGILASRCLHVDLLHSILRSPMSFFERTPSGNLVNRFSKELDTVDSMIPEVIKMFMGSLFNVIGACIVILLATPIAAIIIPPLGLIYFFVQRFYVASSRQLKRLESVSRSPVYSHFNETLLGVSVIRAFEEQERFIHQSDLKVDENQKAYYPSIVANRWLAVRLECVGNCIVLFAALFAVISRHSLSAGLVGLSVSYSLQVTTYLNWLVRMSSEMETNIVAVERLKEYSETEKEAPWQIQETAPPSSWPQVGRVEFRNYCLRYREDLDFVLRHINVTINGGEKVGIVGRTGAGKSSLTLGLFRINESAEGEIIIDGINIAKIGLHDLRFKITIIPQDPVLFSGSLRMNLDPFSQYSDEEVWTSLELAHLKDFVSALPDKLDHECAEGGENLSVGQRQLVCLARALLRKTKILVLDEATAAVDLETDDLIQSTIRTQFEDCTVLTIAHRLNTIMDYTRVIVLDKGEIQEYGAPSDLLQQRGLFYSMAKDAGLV
Outline: (§1)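 Inside-out membrane vesicles from HEK cells stably transfected with human MRP1. Vesicle protein (2 μg) incubated in Tris-sucrose buffer pH 7.4 with 400 nM [3H]E2-17βG, 4 mM ATP or AMP and 10 mM MgCl2, 3 min at 37 °C, in duplicate; DMSO ≤1% final. Stopped by ice-cold dilution and rapid filtration, then scintillation counted. ATP-dependent uptake taken as ATP minus AMP values; inhibition reported as percent.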

P-gp (ABCB1) = P-gp (ABCB1) (Homo sapiens, UniProt P08183); assay: Induction of ATPase activity of human His10-tagged P-gp expressed in BHK cells assessed as inorganic phosphate release after 30 mins relative to control; format: cell-based; conditions: human His10-tagged P-gp expressed in BHK cells, read-out: FC
Chain of P-gp (ABCB1) (P08183 whole entry): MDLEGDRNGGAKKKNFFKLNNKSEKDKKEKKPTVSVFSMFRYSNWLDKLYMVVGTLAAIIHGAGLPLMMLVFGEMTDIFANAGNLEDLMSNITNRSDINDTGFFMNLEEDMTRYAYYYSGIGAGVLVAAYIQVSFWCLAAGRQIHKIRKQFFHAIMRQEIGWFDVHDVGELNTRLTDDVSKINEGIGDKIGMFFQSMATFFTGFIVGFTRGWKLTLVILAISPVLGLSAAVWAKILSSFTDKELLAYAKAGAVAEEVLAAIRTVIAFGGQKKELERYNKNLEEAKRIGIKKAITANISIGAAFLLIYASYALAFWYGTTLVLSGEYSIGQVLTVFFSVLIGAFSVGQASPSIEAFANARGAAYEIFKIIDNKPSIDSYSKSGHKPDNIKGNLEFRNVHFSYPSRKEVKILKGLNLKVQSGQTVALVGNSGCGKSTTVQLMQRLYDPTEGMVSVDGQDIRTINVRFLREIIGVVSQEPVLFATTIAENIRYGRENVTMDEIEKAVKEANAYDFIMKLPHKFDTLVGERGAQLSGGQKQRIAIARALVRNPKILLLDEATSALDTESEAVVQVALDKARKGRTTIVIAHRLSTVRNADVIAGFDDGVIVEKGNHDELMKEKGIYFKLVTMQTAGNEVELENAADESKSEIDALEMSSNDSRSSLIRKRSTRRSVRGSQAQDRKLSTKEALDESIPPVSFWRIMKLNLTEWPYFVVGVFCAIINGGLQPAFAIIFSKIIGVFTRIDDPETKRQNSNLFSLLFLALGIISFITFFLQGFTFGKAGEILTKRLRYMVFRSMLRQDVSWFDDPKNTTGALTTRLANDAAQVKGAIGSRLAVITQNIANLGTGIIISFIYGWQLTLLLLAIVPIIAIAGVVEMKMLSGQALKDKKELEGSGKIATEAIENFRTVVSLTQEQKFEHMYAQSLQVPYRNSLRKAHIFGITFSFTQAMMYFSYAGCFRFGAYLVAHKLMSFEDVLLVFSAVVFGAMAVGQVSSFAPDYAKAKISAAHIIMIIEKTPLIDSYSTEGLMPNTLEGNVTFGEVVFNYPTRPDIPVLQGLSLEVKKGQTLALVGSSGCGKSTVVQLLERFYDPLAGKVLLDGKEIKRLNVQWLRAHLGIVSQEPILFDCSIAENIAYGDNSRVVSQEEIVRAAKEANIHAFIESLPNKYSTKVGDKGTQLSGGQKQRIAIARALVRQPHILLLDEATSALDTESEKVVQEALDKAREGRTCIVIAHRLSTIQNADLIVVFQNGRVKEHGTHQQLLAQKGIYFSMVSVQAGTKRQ
Outline: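 Human P-gp with C-terminal His10 tag, stably expressed in BHK cells, purified by Ni-chelate chromatography and mixed 1:1 with 10 mg/mL sheep brain phosphatidylethanolamine in TBS (10 mM Tris/HCl pH 7.4, 150 mM NaCl), then sonicated. Compound titrated, 30 min at 37 °C. Inorganic phosphate released from ATP measured. Vmax expressed as fold over basal activity; KM is the concentration giving half-maximal stimulation.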

MDCK-II [2] = assay: Inhibition of P-gp expressed in MDCK2-MDR1 cells at 5 uM by calcein AM accumulation assay relative to LSN 335984; format: cell-based
Outline: (§2)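 MDCKII cells transfected with wild-type human MDR1, seeded at 40000 cells/well and used on day 4. Washed in DPBS with 10 mM HEPES pH 7.4, then compound in the same buffer 30 min at 37 °C. Replaced with compound plus 0.5 μg/mL calcein AM for a further 20 min. Fluorescence read at Ex 485/Em 530 nm. Signal expressed relative to 5 μM LSN 335984, taken as complete inhibition; vehicle 0.25% DMSO. IC50 from 1:1 serial dilutions by variable-slope sigmoidal fit.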

MDCK-II [3] = assay: Inhibition of P-gp expressed in MDCK2-MDR1 cells at 25 uM by calcein AM accumulation assay relative to LSN 335984; format: cell-based; outline: as §2
[4] = target: T1, MRP1 (Multidrug resistance-associated protein 1); assay: Inhibition of human MRP1-mediated uptake of [3H]E2-17betaG in HEK cell membrane vesicles at 1 uM by liquid scintillation counting relative to control; format: cell membranes, HEK293; conditions: HEK cell membrane vesicles with human MRP1, probe [3H]E2-17betaG; outline: as §1
[5] = target: T1, MRP1 (Multidrug resistance-associated protein 1); assay: Inhibition of human MRP1-mediated uptake of [3H]E2-17betaG in HEK cell membrane vesicles at 10 uM by liquid scintillation counter; format: cell membranes, HEK293; conditions: HEK cell membrane vesicles with human MRP1, probe [3H]E2-17betaG; outline: as §1
[6] = Octanol-water partition coefficient, log P of the compound in PBS at pH 7.4 after 1 hr by shake flask method; format: physicochemical
Outline: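 Shake-flask method: saturated n-octanol solution shaken with an equal volume of PBS pH 7.4 for 3–5 min, then left to settle 1 h at 23 °C. Concentration in each layer measured spectrophotometrically.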

[7] = Normalized ratio of the compound assessed as ratio of PBA/AB in absence of LSN 335984 to ratio of PBA/AB in presence of LSN 335984 in MDCK2-MDR1 cells at 5 uM after 1 hr; format: ADME, cell-based, Canis lupus familiaris; conditions: dog, mdck-mdr1, 1 h
Outline: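 MDCKII-MDR1 cells seeded at 50000 cells/cm² on Transwell filters, used on day 6. Preincubated 30 min with 4.3 mg/mL BSA in DPBSH, with or without 5 μM LSN 335984. Compound (5 μM) added to the apical or basolateral donor chamber and incubated 1 h at 37 °C with nutation. Donor and receiver samples quantified by LC-MS/MS. AB and BA permeabilities calculated. Normalized ratio is the BA/AB ratio without inhibitor divided by the ratio with inhibitor.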

P-glycoprotein (MDR1) [8] = assay: P-glycoprotein-mediated transport in MDCK2-MDR1 cells assessed as permeability across apical to basolateral side at 5 uM after 1 hr; conditions: dog, MDCK-MDR1
P-glycoprotein (MDR1) [9] = assay: P-glycoprotein-mediated transport in MDCK2-MDR1 cells assessed as permeability across basolateral to apical side at 5 uM after 1 hr; conditions: dog, MDCK-MDR1
[10] = target: T1, MRP1 (Multidrug resistance-associated protein 1); assay: Inhibition of human MRP1 mediated uptake of [3H]E2-17betaG in HEK cell membrane vesicles at 5 uM by liquid scintillation counting relative to control; format: cell membranes, HEK293; conditions: HEK cell membrane vesicles with human MRP1, probe [3H]E2-17betaG
Outline: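 Inside-out vesicles from stably transfected HEK-MRP1 cells (2 μg protein) in Tris-sucrose buffer pH 7.4 with [³H]E₂17βG 400 nM, ATP or AMP 4 mM, MgCl₂ 10 mM, 3 min at 37 °C, compound at 5 μM; DMSO ≤1%; stopped by ice-cold dilution, rapid filtration, scintillation counting; ATP-dependent uptake = ATP minus AMP; duplicate wells.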

[11] = Inhibition of P-gp expressed in MDCK2-MDR1 cells by calcein AM accumulation assay; format: cell-based; conditions: MDCK-II
Outline: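 MDCKII cells transfected with wild-type human MDR1, seeded at 40000 cells/well and used on day 4. Washed in DPBS with 10 mM HEPES pH 7.4, then compound in the same buffer 30 min at 37 °C. Replaced with compound plus 0.5 μg/mL calcein AM for a further 20 min. IC50 from 1:1 serial dilutions by variable-slope sigmoidal fit.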

[12] = Inhibition of P-gp mediated [3H]VIN efflux in MDCK2-MDR1 cells by scintillation counter; format: cell-based; conditions: MDCK-II
Outline: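 MDCKII-MDR1 monolayers on Transwell filters, used on day 6. Rinsed in DPBSH, then preincubated 30 min at 37 °C with compound ([…]) in BSA/DPBSH. [3H]vinblastine (0.25 μCi/mL) plus compound added basolaterally and fresh compound solution added apically. Apical buffer replaced every 10 min; apical radioactivity counted by scintillation. IC50 fitted.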

SMILES	inhibition at 30 µM [1]	fold induction at 0.5 h (P-gp (ABCB1))	inhibition at 1 µM [4]	further results
CC(C)(C)c1cc(-c2ccc(C(=O)O)s2)cc(C(C)(C)C)[s+]1		3.5	8%	inhibition (MDCK-II [2]): 0%; inhibition (MDCK-II [3]): 0%
CCN(CC)C(=O)c1ccccc1-c1cc(C(C)(C)C)[s+]c(C(C)(C)C)c1	34%	7.9		inhibition (MDCK-II [2]): 0%; inhibition (MDCK-II [3]): 0%
CC(C)(C)c1cc(-c2ccc(C(=O)N3CCCCC3)s2)cc(C(C)(C)C)[s+]1.F[P-](F)(F)(F)(F)F		5.5	0%	inhibition (MDCK-II [3]): < 7%; inhibition at 10 µM [5]: 11%; logD at 1 h [6]: 0.2; Ratio [7]: 10; Papp A-B at 1 h, 5 µM (P-glycoprotein (MDR1) [8]): 0.38 ×10⁻⁶ cm/s; Papp B-A at 1 h, 5 µM (P-glycoprotein (MDR1) [9]): 5.9 ×10⁻⁶ cm/s
CCN(CC)C(=O)c1ccccc1-c1cc(C(C)(C)C)[se+]c(C(C)(C)C)c1	31%	5.9		
Cc1cc(C(C)(C)C)[se+]c(C(C)(C)C)c1	0%			
CC(C)(C)c1cc(-c2ccc(C(=S)N3CCCCC3)s2)cc(C(C)(C)C)[s+]1.[Cl-]		3.7	0%	inhibition at 10 µM [5]: 32%; logD at 1 h [6]: 0.7; Ratio [7]: 15; Papp A-B at 1 h, 5 µM (P-glycoprotein (MDR1) [8]): 0.18 ×10⁻⁶ cm/s; Papp B-A at 1 h, 5 µM (P-glycoprotein (MDR1) [9]): 30 ×10⁻⁶ cm/s
c1ccc(-c2cc(-c3ccc(N4CCOCC4)cc3)[te+]c(-c3ccc(N4CCOCC4)cc3)c2)cc1	89%	4		
CC(C)(C)c1cc(-c2ccccc2)cc(C(C)(C)C)[se+]1		1.4	0%	
CC(C)(C)c1cc(-c2ccc(C(=S)N3CCCCC3)s2)cc(C(C)(C)C)[te+]1		7.4		inhibition at 5 µM [10]: 50%
CN(C)c1ccc(-c2cc(-c3ccc(C(=O)N4CCCCC4)s3)cc(-c3ccc(N(C)C)cc3)[s+]2)cc1.F[P-](F)(F)(F)(F)F		6	18%	inhibition at 10 µM [5]: 78%; logD at 1 h [6]: 2.1; IC50 [11]: 24 µM; IC50 [12]: 5.9 µM; Ratio [7]: 79; Papp A-B at 1 h, 5 µM (P-glycoprotein (MDR1) [8]): 0.17 ×10⁻⁶ cm/s; Papp B-A at 1 h, 5 µM (P-glycoprotein (MDR1) [9]): 62 ×10⁻⁶ cm/s
CC(C)(C)c1cc(-c2ccccc2)cc(C(C)(C)C)[te+]1	34%	1.5		
Cc1cc(-c2ccc(N(C)C)cc2)cc(-c2ccc(N(C)C)cc2)[se+]1		1.4	15%	
CC(C)(C)c1cc(-c2ccc(C(=S)N3CCCCC3)s2)cc(C(C)(C)C)[se+]1	81%	4.3		
Nc1ccc(-c2cc(-c3ccc(N4CCOCC4)cc3)cc(-c3ccc(N)cc3)[te+]2)cc1			8%	
CCN(CC)C(=O)c1ccccc1-c1cc(C(C)(C)C)[te+]c(C(C)(C)C)c1	45%	6.9		
Nc1ccc(-c2cc(-c3ccc(N4CCOCC4)cc3)cc(-c3ccccc3)[te+]2)cc1	96%	4.5		
CN(C)c1ccc(-c2cc(-c3ccc(N(C)C)cc3)[te+]c(C(C)(C)C)c2)cc1	96%	8.4		
Cc1cc(C(C)(C)C)[o+]c(C(C)(C)C)c1	0%			
CC(C)(C)c1cc(-c2ccc(C(=S)N3CCCCC3)s2)cc(C(C)(C)C)[s+]1				inhibition (MDCK-II [2]): 3.6%; inhibition (MDCK-II [3]): 27% and < 7%

Second part, led by results:

inhibition at 30 µM [1]	fold induction at 0.5 h (P-gp (ABCB1))	inhibition at 1 µM [4]	SMILES	further results
33%	2.9		CC(C)(C)c1cc(-c2ccccc2)cc(C(C)(C)C)[s+]1	inhibition (MDCK-II [2]): 0%; inhibition (MDCK-II [3]): 1%
43%	13.5		CCN(CC)C(=O)c1ccccc1-c1cc(-c2ccc(N(C)C)cc2)[s+]c(C(C)(C)C)c1	inhibition (MDCK-II [2]): 2%; inhibition (MDCK-II [3]): 13%
50%	6.9		CN(C)c1ccc(-c2cc(-c3ccccc3)cc(C(C)(C)C)[s+]2)cc1	
94%	7.2		CN(C)c1ccc(-c2cc(-c3ccc(N(C)C)cc3)[s+]c(C(C)(C)C)c2)cc1	
	6.6	0%	CN(C)c1ccc(-c2cc(-c3ccc(C(=O)N4CCCCC4)s3)cc(C(C)(C)C)[s+]2)cc1.F[P-](F)(F)(F)(F)F	inhibition at 10 µM [5]: 59%; logD at 1 h [6]: 1.4; IC50 [11]: 18 µM; Ratio [7]: 4; Papp A-B at 1 h, 5 µM (P-glycoprotein (MDR1) [8]): 0.56 ×10⁻⁶ cm/s; Papp B-A at 1 h, 5 µM (P-glycoprotein (MDR1) [9]): 2.2 ×10⁻⁶ cm/s
96%	13		CN(C)c1ccc(-c2cc(-c3ccc(C(=O)O)s3)cc(C(C)(C)C)[s+]2)cc1	
96%	10.1		CN(C)c1ccc(-c2cc(-c3ccc(N(C)C)cc3)[se+]c(C(C)(C)C)c2)cc1	
	5.7	25%	CN(C)c1ccc(-c2cc(-c3ccc(C(=S)N4CCCCC4)s3)cc(-c3ccc(N(C)C)cc3)[s+]2)cc1.[Cl-]	inhibition at 10 µM [5]: 81%; logD at 1 h [6]: 1.6; IC50 [11]: 34 µM; IC50 [12]: 6.6 µM; Ratio [7]: 8; Papp A-B at 1 h, 5 µM (P-glycoprotein (MDR1) [8]): 0.11 ×10⁻⁶ cm/s; Papp B-A at 1 h, 5 µM (P-glycoprotein (MDR1) [9]): 1.6 ×10⁻⁶ cm/s
		0%	Cc1cc(-c2ccccc2)[s+]c(-c2ccccc2)c1	
	5.9		CCCCc1cc(-c2ccc(N(C)C)cc2)cc(-c2ccc(N(C)C)cc2)[s+]1	inhibition at 5 µM [10]: 70%
